Active and inactive are the calls of the source. The rule behind the calls is not given here.
Legend:
RAW264.7 [1] = assay: Antiinflammatory activity in mouse RAW264.7 cells assessed as inhibition of LPS-induced nitric oxide production preincubated for 3 hrs followed by LPS addition and measured after 24 hrs by griess assay; assay type: functional, cell-based
In short: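 RAW264.7 cells in 96-well plates were exposed to compounds over 0–100 µM for 3 h, then to LPS 1 µg/mL for 24 h. Controls were DMSO without LPS (vehicle) and DMSO with LPS (model). Nitrite in the medium was read with Griess reagent at 540 nm. Percent inhibition was calculated and IC50 derived; hydrocortisone was the positive control.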

RAW264.7 [2] = assay: Cytotoxicity against mouse RAW264.7 cells assessed as effect on cell viability at 3.125 to 100 uM after 24 hrs by CCK8 assay; assay type: cell-based; settings: raw264.7, 24 h
In short: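 Cells were grown in DMEM with 10% FBS and penicillin/streptomycin at 37 °C, 5% CO2. For the assay they were seeded at 5×10^4 cells/well and exposed in serum-free medium to a range of compound concentrations for 24 h, with DMSO as vehicle. Viability was read by CCK-8, in triplicate.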

RAW264.7 [3] = assay: Antiinflammatory activity in mouse RAW264.7 cells assessed as inhibition of LPS-induced IL1beta production preincubated for 3 hrs followed by LPS addition and measured after 24 hrs by ELISA; assay type: functional, cell-based
In short: (§1)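 Cells in 96-well plates were pretreated with DMSO or compound at 5, 10 and 20 µM for 3 h, then stimulated with LPS 1 µg/mL for 24 h. IL-1β and IL-6 in the medium were quantified by commercial ELISA, with OD read at […]. Results are mean ± SD of at least three independent experiments.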

RAW264.7 [4] = assay: Antiinflammatory activity in mouse RAW264.7 cells assessed as inhibition of LPS-induced IL6 production preincubated for 3 hrs followed by LPS addition and measured after 24 hrs by ELISA; assay type: functional, cell-based; in short: as §1
RAW264.7 [5] = assay: Antiinflammatory activity in mouse RAW264.7 cells assessed as inhibition of LPS-induced iNOS expression at 5 to 20 uM preincubated for 3 hrs followed by LPS addition and measured after 24 hrs by Western blot analysis; assay type: functional
In short: (§2)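 RAW264.7 cells in 6-well plates were pretreated as for ELISA, then given LPS 1 µg/mL for 24 h and lysed with protease inhibitors. 30 µg total protein was run on 10% SDS-PAGE and blotted to nitrocellulose, blocked in 5% skim milk, and probed overnight at 4 °C. Primary antibodies were iNOS 1:200; COX-2, NF-κB, IκBα and p-IκBα 1:2000; β-actin 1:2000 as reference. Detection used HRP secondary and ECL; data from ≥3 independent experiments.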

RAW264.7 [6] = assay: Antiinflammatory activity in mouse RAW264.7 cells assessed as inhibition of LPS-induced COX2 expression at 5 to 20 uM preincubated for 3 hrs followed by LPS addition and measured after 24 hrs by Western blot analysis; assay type: functional, cell-based; in short: as §2
[7] = biological target: T1, NF-kappa-B inhibitor alpha (Mus musculus) (UniProt Q9Z1E3); assay: Inhibition of LPS-induced IkappaBalpha phosphorylation in mouse RAW264.7 cells at 5 to 20 uM preincubated for 3 hrs followed by LPS addition and measured after 24 hrs by Western blot analysis; assay type: cell-based; in short: as §2
T1 sequence (whole entry): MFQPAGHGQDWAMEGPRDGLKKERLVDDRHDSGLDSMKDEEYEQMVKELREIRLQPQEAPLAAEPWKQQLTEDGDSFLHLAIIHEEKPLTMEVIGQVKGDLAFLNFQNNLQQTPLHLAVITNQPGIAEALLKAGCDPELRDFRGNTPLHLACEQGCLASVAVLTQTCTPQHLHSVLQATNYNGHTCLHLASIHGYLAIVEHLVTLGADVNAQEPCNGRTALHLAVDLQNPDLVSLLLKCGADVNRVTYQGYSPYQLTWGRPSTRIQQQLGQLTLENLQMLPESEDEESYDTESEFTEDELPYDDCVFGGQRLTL

RAW264.7 [8] = assay: Inhibition of LPS-induced IkappaBalpha expression in mouse RAW264.7 cells at 5 to 20 uM preincubated for 3 hrs followed by LPS addition and measured after 24 hrs by Western blot analysis; assay type: functional, cell-based; in short: as §2
RAW264.7 [9] = assay: Inhibition of LPS-induced NFkappaB expression in mouse RAW264.7 cells at 5 to 20 uM preincubated for 3 hrs followed by LPS addition and measured after 24 hrs by Western blot analysis; assay type: functional, cell-based; in short: as §2
[10] = biological target: Transcription factor p65 (Mus musculus) (UniProt Q04207); assay: Inhibition of LPS-induced NFkappaB p65 nuclear translocation in mouse RAW264.7 cells at 10 uM preincubated for 2 hrs followed by LPS-stimulation and measured after 12 hrs by DAPI staining based immunofluorescence microscopic analysis; assay type: cell-based
Transcription factor p65 (Mus musculus), sequence (Q04207 whole entry): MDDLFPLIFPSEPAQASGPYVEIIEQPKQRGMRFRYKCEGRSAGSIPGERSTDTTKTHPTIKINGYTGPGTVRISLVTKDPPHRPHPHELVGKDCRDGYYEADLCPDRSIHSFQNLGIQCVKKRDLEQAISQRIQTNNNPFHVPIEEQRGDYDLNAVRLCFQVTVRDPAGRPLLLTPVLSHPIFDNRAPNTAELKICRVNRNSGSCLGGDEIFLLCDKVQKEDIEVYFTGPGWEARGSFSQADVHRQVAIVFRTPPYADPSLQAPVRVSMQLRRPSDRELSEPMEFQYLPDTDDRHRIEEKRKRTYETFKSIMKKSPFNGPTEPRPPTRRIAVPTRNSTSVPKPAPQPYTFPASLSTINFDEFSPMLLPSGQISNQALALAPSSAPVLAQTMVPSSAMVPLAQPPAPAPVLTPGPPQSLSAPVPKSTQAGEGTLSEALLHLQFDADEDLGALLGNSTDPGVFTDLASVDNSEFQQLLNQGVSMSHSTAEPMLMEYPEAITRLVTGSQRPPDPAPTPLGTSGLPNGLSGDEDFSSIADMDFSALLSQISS
In short: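 Cells grown in glass chambers were pretreated with DMSO or compound for 2 h, then given LPS 1 µg/mL for 12 h. They were fixed in 4% paraformaldehyde for 15 min, permeabilized with 0.25% Triton X-100, and labelled with p65 antibody plus AlexaFluor488 secondary. Nuclei were stained with DAPI at 37 °C for 30 min in the dark, and cells were imaged by fluorescence microscopy.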

SMILES	IC50 (RAW264.7 [1]) [µM]	further results
C=C1CCC2[C@](C)(CO)[C@H](O)CC[C@@]2(C)[C@@H]1CCOc1ccc2oc(-c3ccccc3)cc(=O)c2c1 (stereo partly drawn)	> 100	
C=C1CCC2[C@](C)(CO)[C@H](O)CC[C@@]2(C)[C@@H]1CCOc1cccc2ccccc12 (stereo partly drawn)	44.7	
C=C1CCC2[C@](C)(CO)[C@H](O)CC[C@@]2(C)[C@@H]1CCOC(=O)c1cccnc1 (stereo partly drawn)	> 50	
C=C1CCC2[C@](C)(CO)[C@H](O)CC[C@@]2(C)[C@@H]1CCOc1ccccc1O (stereo partly drawn)	47.7	
C=C1CCC2[C@](C)(CO)[C@H](O)CC[C@@]2(C)[C@@H]1CCOc1ccc(Oc2ccccc2)cc1 (stereo partly drawn)	12.8	
C=C1CCC2[C@](C)(CO)[C@H](O)CC[C@@]2(C)[C@@H]1CCOC(=O)c1ccccc1 (stereo partly drawn)	> 100	
C=C1CCC2[C@](C)(CO)[C@H](O)CC[C@@]2(C)[C@@H]1CCn1cncn1 (stereo partly drawn)	> 100	
C=C1CC[C@@H]2[C@](C)(CO)[C@H](O)CC[C@@]2(C)[C@@H]1C/C=C1/C(=O)OC[C@H]1O [ANDROGRAPHOLIDE]	8.81	
C=C1CCC2[C@](C)(CO)[C@H](O)CC[C@@]2(C)[C@@H]1CCn1ccnc1 (stereo partly drawn)	> 50	
C=C1CCC2[C@](C)(CO)[C@H](O)CC[C@@]2(C)[C@@H]1CCn1ccc(=O)[nH]c1=O (stereo partly drawn)	> 100	
C=C1CCC2[C@](C)(CO)[C@H](O)CC[C@@]2(C)[C@@H]1CCOC(=O)c1ccccc1[N+](=O)[O-] (stereo partly drawn)	35.2	
C=C1CCC2[C@](C)(CO)[C@H](O)CC[C@@]2(C)[C@@H]1CCOc1ccc(-c2cc(=O)c3cc(C)ccc3o2)cc1 (stereo partly drawn)	> 100	
C=C1CCC2[C@](C)(CO)[C@H](O)CC[C@@]2(C)[C@@H]1CCOc1ccc(Br)cc1 (stereo partly drawn)	40.2	
C=C1CCC2[C@](C)(CO)[C@H](O)CC[C@@]2(C)[C@@H]1CCn1c(N)nccc1=O (stereo partly drawn)	> 100	
C=C1CCC2[C@](C)(CO)[C@H](O)CC[C@@]2(C)[C@@H]1CCn1cnc2c(N)ncnc21 (stereo partly drawn)	> 100	
C=C1CCC2[C@](C)(CO)[C@H](O)CC[C@@]2(C)[C@@H]1CCOC(=O)c1ccc([N+](=O)[O-])cc1 (stereo partly drawn)	37.3	
C=C1CCC2[C@](C)(CO)[C@H](O)CC[C@@]2(C)[C@@H]1CCOc1ccc([N+](=O)[O-])cc1 (stereo partly drawn)	3.38	Activity (RAW264.7 [2]): Non-Toxic; inhibition (RAW264.7 [3]): Dose-dependent effect; inhibition (RAW264.7 [4]): Dose-dependent effect; inhibition (INH) (RAW264.7 [5]): 100%; inhibition (RAW264.7 [6]): Active; inhibition [7]: Active; inhibition (RAW264.7 [8]): Active; inhibition (RAW264.7 [9]): Active; inhibition [10]: Active
C=C1CCC2[C@](C)(CO)[C@H](O)CC[C@@]2(C)[C@@H]1CCOc1ccc(C(C)(C)C)cc1 (stereo partly drawn)	35.8	
C=C1CCC2[C@](C)(CO)[C@H](O)CC[C@@]2(C)[C@@H]1CCOc1ccc2ccc(=O)oc2c1 (stereo partly drawn)	> 50	

From ChEMBL document CHEMBL4382215, “Synthesis of new ent-labdane diterpene derivatives from andrographolide and evaluation of their anti-inflammatory activities” (Eur J Med Chem, 2019)
